Source: ChEMBL document CHEMBL1121610, “Plant antitumor agents. 18. Synthesis and biological activity of camptothecin analogues” (J Med Chem, 1980)
Values after ≈ are worked out from the molar mass of the structure shown. Active and inactive are the calls of the source. The calls are words filed in the database; no cut-off is given here.

Experiments:
[1] = In vitro cytotoxicity of compound was tested against 9KB cells.; format: functional; details: Homo sapiens, read-out: ED50 (the source's name)
In short: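 Cytotoxicity against KB (9KB) cells was run in vitro at Research Triangle Institute under standard protocols. Potency is expressed as ED50 in μg/mL.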

P388 [2] = experiment: This is the dose at which optimal activity was observed against P-388 leukemia cells; format: functional, Mus musculus
In short: (§1)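 In vivo P-388 lymphocytic leukemia (PS) assay run by National Cancer Institute contractors under standard protocols. Compounds were dosed over a range in mg/kg, and activity is reported as % T/C (treated vs control). The optimal dose and the lowest toxic dose were taken from the dose series, and a therapeutic index was tabulated from them.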

P388 [3] = experiment: Antileukemic activity against P-388 leukemia cells was measured at given dose range; format: functional, Mus musculus; in short: as §1
[4] = Therapeutic index was measured on P-388 leukemia cells against P-388 leukemia cells; format: organism-based; details: mouse, read-out: Therapeutic index; in short: as §1
Mus musculus [5] = experiment: Optimal activity expressed as percentage treated to that of control was measured in vivo against P-388 leukemia cells; format: functional; in short: as §1
P388 [6] = experiment: Lowest toxicity was observed at this dose against P-388 leukemia cells; format: functional, Mus musculus; in short: as §1
[7] = Therapeutic index was measured on P-388 leukemia cells.; details: mouse, read-out: Therapeutic index; in short: as §1
Mus musculus [8] = experiment: Optimal activity expressed as percentage treated to that of control was measured in vivo against P-388 leukemia cells; NA means inactive; format: functional, organism-based; in short: as §1
[9] = Therapeutic index was measured on P-388 leukemia cells; details: mouse, read-out: Therapeutic index; in short: as §1

SMILES | EC50 [1] | Dose (P388 [2]) | Dose range (P388 [3]) | selectivity ratio [4] | T/C (Mus musculus [5]) | Dose (P388 [6]) | selectivity ratio [7] | T/C (Mus musculus [8]) | selectivity ratio [9]
CCC1(O)C(=O)OCc2c1cc1n(c2=O)Cc2cc3cc4ccccc4cc3nc2-1 (stereo unspecified) | 0.2 µg/mL (≈ 0.502 µM) | 16 mg/kg | 32 mg/kg | 4 | 198% | – | – | – | –
CCCC1(O)C(=O)OCc2c1cc1n(c2=O)Cc2cc3cccnc3nc2-1 (stereo unspecified) | – | 32 mg/kg | 32 mg/kg | 2 | 175% | – | – | – | –
CC[C@@]1(O)C(=O)OCc2c1cc1n(c2=O)Cc2cc3cc(O)ccc3nc2-1 [HYDROXYCAMPTOTHECIN] | 0.02 µg/mL (≈ 0.0549 µM) | 4 mg/kg | 8 mg/kg | – | 314% | 8 mg/kg | 8 | – | –
COCCC1(O)C(=O)OCc2c1cc1n(c2=O)Cc2cc3ccccc3nc2-1 (stereo unspecified) | 0.2 µg/mL (≈ 0.529 µM) | 4 mg/kg | 8 mg/kg | – | 160% | 8 mg/kg | 2 | – | –
CCC1(O)C(=O)OCc2c1cc1n(c2=O)Cc2cc3ccccc3nc2-1 (stereo unspecified) | 0.1 µg/mL (≈ 0.287 µM) | 8 mg/kg | 16 mg/kg | – | 222% | 16 mg/kg | 8 | – | –
CC[C@@]1(O)C(=O)OCc2c1cc1n(c2=O)Cc2cc3cc(OCC(=O)[O-])ccc3nc2-1.[Na+] | > 1 µg/mL | – | 32 mg/kg | – | – | – | – | inactive | –
CCN(CC)CCOc1ccc2nc3c(cc2c1)Cn1c-3cc2c(c1=O)COC(=O)[C@]2(O)CC.Cl | > 1 µg/mL | 32 mg/kg | 32 mg/kg | 16 | 234% | – | – | – | –
CC[C@@]1(O)C(=O)OCc2c1cc1n(c2=O)Cc2cc3cc(OC)ccc3nc2-1 | 0.02 µg/mL (≈ 0.0529 µM) | 0.5 mg/kg | 4 mg/kg | – | 145% | 1 mg/kg | 1 | – | –
CC[C@@]1(O)C(=O)OCc2c1cc1n(c2=O)Cc2cc3ccccc3nc2-1 [CAMPTOTHECIN] | – | 4 mg/kg | 8 mg/kg | – | 197% | 8 mg/kg | – | – | 8
CC[C@@](O)(C(=O)[O-])c1cc2n(c(=O)c1CO)Cc1cc3ccccc3nc1-2.[Na+] | – | 40 mg/kg | 8 mg/kg | – | 212% | 80 mg/kg | 4 | – | –
